These results are taken from ChEMBL document CHEMBL4138314, “Synthesis and Evaluation of N-Phenyl-3-sulfamoyl-benzamide Derivatives as Capsid Assembly Modulators Inhibiting Hepatitis B Virus (HBV)” (J Med Chem, 2018).

Data set [1] is described as follows: AUC (0 to infinity) in humanized mouse at 200 mg/kg, sc for 8 days measured on day 8 post last dose by LC-MS/MS analysis. It is filed as ADME, organism-based. Also noted: dose 200 mg/kg, route subcutaneous, time infinity. To be noted: in vivo.
A short description of data set [2]: Half life in humanized mouse at 50 mg/kg, sc measured on day 1 post dose by LC-MS/MS analysis. The format is ADME, organism-based. To be noted: in vivo.
Data set [3] can be described thus: Cmax in humanized mouse at 200 mg/kg, sc measured on day 1 post dose by LC-MS/MS analysis. The format is ADME, organism-based. Details: dose 200 mg/kg, route subcutaneous. Conditions: in vivo.
In data set [4] the target is T1, 5-hydroxytryptamine receptor 2B (Homo sapiens, UniProt P41595). Nature of the data set: Antagonist activity at 5-HT2B (unknown origin) at 10 uM. It is filed as functional. Summed up:
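Receptor/ion channel/transporter panel of 80 targets screened at 10 µM, giving percent effect at 5-HT2B; follow-up 5-HT2B functional testing in agonist and antagonist modes, with antagonist IC50 determined.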

Data set [5] can be described thus: Drug metabolism in human liver microsomes at 1 uM after 15 mins by LC-MS/MS analysis. It is filed as ADME, microsome. Conditions: read-out: Drug metabolism. In short, it runs like this:
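Compound incubated 15 min with human or mouse liver microsomes; stability expressed as percent turnover (metabolised) at 15 min.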

For data set [6], the target named is Cytochrome P450 2D6 (Homo sapiens, UniProt P10635). Briefly: Inhibition of CYP2D6 (unknown origin). The format is ADME.
The target in data set [7] is T2, Cytochrome P450 2C8 (Homo sapiens, UniProt P10632).
T2 sequence (P10632 whole entry): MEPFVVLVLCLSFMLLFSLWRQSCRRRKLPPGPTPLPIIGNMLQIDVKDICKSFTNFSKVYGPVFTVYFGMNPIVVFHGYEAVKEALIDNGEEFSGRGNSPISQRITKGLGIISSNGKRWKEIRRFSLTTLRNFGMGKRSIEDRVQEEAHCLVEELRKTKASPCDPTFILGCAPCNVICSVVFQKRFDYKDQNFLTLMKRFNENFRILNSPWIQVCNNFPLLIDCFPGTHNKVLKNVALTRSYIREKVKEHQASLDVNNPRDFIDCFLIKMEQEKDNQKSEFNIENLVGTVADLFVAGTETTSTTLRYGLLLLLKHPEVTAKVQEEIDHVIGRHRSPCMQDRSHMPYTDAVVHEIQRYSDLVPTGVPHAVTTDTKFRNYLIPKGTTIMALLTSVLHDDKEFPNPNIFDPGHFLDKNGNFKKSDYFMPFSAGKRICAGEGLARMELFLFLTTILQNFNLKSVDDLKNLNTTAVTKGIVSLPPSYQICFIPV
Nature of the data set: Inhibition of CYP2C8 (unknown origin). The format is ADME.

A short description of data set [8]: Cmax in C57BL/6 mouse at 10 mg/kg, po by LC-MS/MS analysis. Conditions: in vivo. Also noted: dose 10 mg/kg, route oral. The format is ADME, organism-based.
Data set [9] is described as follows: Tmax in C57BL/6 mouse at 50 mg/kg, sc by LC-MS/MS analysis. The format is ADME, organism-based. Conditions: in vivo. In short, it runs like this: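 C57BL/6 mice dosed subcutaneously at 50 mg/kg to bypass first-pass metabolism; plasma and liver levels sampled 24 h after dosing.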
The nature of data set [10]: Drug uptake in humanized mouse liver at 50 mg/kg, sc after 24 hrs by LC-MS/MS analysis. It is filed as ADME, organism-based. Conditions: read-out: Drug uptake. In short, it runs like this:
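Uninfected humanized mice given 50 or 200 mg/kg subcutaneously once daily as a methocel suspension for 8 days; liver concentration measured 24 h after dosing.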

The target of data set [11] is T1, 5-hydroxytryptamine receptor 2B. Briefly: Agonist activity at 5-HT2B (unknown origin). It is filed as functional.
Data set [12] is described as follows: Kinetic solubility of the compound at pH 7.4 after 4 hrs by UPLC-UV analysis. Conditions: buffer, read-out: Kinetic_solubility. It is filed as physicochemical.
The nature of data set [13]: Half life in C57BL/6 mouse at 10 mg/kg, po by LC-MS/MS analysis. Conditions: in vivo. The format is ADME, organism-based. Summed up: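 Single-dose PK in C57BL/6 mice after intravenous or oral dosing, with oral doses of 10 and 50 mg/kg; plasma clearance and volume of distribution taken from the i.v. arm.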
Data set [14] is described as follows: Tmax in C57BL/6 mouse at 10 mg/kg, po by LC-MS/MS analysis. The format is ADME, organism-based. To be noted: in vivo. Summed up:
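Single-dose PK in C57BL/6 mice given compound intravenously and orally, with oral doses of 10 and 50 mg/kg. Plasma clearance, volume of distribution and oral bioavailability were derived from the plasma profiles.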

Data set [15] in a line: AUC (0 to infinity) in humanized mouse at 50 mg/kg, sc measured on day 1 post dose by LC-MS/MS analysis. The format is ADME, organism-based. Details: dose 50 mg/kg, time infinity, route subcutaneous. Conditions: in vivo.

Structures are written as SMILES. In brackets after ≈: the same amount, converted by molar mass. Activity calls are given as the source filed them. No cut-off for these calls is given here.

T1 sequence (P41595 whole entry): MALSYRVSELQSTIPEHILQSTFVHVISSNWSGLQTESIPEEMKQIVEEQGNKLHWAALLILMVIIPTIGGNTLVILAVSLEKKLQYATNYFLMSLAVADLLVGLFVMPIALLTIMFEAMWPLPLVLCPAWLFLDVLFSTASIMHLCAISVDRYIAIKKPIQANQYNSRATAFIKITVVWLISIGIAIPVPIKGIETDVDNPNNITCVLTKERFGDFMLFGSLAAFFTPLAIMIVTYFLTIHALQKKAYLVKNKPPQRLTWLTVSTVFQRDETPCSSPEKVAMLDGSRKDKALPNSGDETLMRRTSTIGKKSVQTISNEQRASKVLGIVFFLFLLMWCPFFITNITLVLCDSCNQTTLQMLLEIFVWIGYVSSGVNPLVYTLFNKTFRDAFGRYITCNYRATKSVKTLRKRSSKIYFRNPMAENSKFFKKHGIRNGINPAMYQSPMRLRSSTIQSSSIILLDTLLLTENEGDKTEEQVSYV
Chain of Cytochrome P450 2D6 (P10635 whole entry): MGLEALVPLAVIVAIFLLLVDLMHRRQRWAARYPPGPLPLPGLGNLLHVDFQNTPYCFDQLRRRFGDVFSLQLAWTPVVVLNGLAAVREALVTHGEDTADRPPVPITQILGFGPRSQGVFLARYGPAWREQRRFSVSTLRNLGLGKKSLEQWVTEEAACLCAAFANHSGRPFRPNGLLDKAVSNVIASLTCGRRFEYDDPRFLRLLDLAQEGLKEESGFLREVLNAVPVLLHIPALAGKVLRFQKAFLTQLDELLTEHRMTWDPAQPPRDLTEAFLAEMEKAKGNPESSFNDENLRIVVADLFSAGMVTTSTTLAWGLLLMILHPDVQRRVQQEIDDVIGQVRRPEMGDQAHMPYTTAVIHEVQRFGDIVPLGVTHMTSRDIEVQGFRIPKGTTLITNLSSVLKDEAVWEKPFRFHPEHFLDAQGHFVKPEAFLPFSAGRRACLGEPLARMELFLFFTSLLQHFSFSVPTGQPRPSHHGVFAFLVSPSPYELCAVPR

In the case of `Cc1cc(NC(=O)c2cccc(S(=O)(=O)N[C@H]3CCOC3)c2)ccc1F`, the AUC(0-inf) in [1] was found to be 119000 ng·h/mL; in [15] it was 4780 ng·h/mL. Further, the half-life in data set [2] and in data set [13] was 1.1 h throughout. The Cmax in data set [3] is 2110 ng/mL; in data set [8], 1940 ng/mL. The compound also had an inhibition in data set [4] of 71%. In addition, the metabolised at 0.25 h, 1 µM in [5] worked out at 26%. In addition, the IC50 in [6] and in [7] was greater than 10 µM in each case. Moreover, the Tmax in [9] came to 1 h; in data set [14], 0.5 h. Also, the concentration at 24 h in data set [10] was 570 ng/g. In addition, the result in data set [11] was inactive. For the same compound, in [12], the solubility kinetic at 4 h came out at 82 µM (≈ 31 µg/mL).
